From publication PMC4281097 (Journal of Medicinal Chemistry, 2014)
pKd: −log10 of the molar value. Entries after “also recorded” stand apart in the source; their conditions may differ. Like-named read-outs stand apart in the source and are kept apart here. Blank lines part the entries; values can stand above or below the molecule they belong to.

Experiments:
[1] = tested on: ES cell lines (TC32 and TC71); assay: Cell proliferation assay in ES cell lines; assay type: cell-based, human; details: for Growth inhibition / antiproliferative activity in words: ES cell lines containing EWS-FLI1; for GI50: read-out: GI50 bound used to select compounds for the reporter assay
[2] = molecular target: T1, EWS-FLI1 (Homo sapiens, UniProt Q01543+Q01844); assay: EWS-FLI1/NR0B1 reporter luciferase assay in transfected COS7 cells; assay type: cell-based; details: COS7 cells transfected with EWS-FLI1 and NR0B1 reporter, 20 h treatment
T1 sequence (Q01844 1-264): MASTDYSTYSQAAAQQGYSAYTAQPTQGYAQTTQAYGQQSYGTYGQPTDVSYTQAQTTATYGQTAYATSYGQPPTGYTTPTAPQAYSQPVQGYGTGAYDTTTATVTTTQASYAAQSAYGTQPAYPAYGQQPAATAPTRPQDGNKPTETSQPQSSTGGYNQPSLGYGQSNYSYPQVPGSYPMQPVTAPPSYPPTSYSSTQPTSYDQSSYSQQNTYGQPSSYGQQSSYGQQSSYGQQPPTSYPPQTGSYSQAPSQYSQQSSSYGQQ
T1 sequence (Q01543 220-452): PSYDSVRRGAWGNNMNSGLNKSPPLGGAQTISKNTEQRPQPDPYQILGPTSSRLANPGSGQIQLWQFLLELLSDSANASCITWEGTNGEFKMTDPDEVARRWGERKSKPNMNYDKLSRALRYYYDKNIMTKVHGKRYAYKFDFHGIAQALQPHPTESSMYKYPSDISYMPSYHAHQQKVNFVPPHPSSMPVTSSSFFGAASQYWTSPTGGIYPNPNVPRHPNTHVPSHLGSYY
How it was run: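 COS7 cells (DMEM, 10% FBS) transiently co-transfected with NR0B1 luciferase reporter carrying EWS-FLI1 binding sites plus full-length EWS-FLI1 or empty pCI-neo vector. Treated 1.5 h post-transfection with test compound at 0.05, 0.15, 0.5, 1.5, 5 or 15 μM, or DMSO. Luciferase measured 20 h later. IC50 from sigmoidal dose–response fit. Quadruplicate wells, mean ± SD of a representative experiment.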

[3] = tested on: TC32 cells; assay: Cell proliferation assay; assay type: cell-based, human; details: for Fold loss of growth inhibitory activity in TC32 cells compared to 2: relative to 2
[4] = tested on: TC32 cells; details: cited from earlier work
[5] = tested on: PANC1 cells; assay: Cell proliferation assay; assay type: cell-based, human; details: PANC1 cells (selectivity control)
How it was run: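 TC71 grown in RPMI with 10% FBS and 1% HEPES; PANC1 in DMEM with 10% FBS; both at 37 °C, 5% CO2. Cells plated in colorless medium at 5000–15000 cells/well depending on line. Test compound or DMSO vehicle added the day after plating. Viable cells quantified by MTT or WST-1 after 3 days of treatment. GI50 derived by nonlinear regression.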

[6] = tested on: ES cells; details: read-out: GI50 in ES cells; several ES cells; cited from earlier work
[7] = tested on: COS7 cells; assay: Cell proliferation assay; assay type: cell-based, monkey; details: WST, 48 h
[8] = molecular target: T1, EWS-FLI1; details: binding to EWS-FLI1; cited from earlier work
[9] = tested on: ES orthotopic xenografts; details: cited from earlier work
[10] = molecular target: BSA (Bos taurus, UniProt P02769); assay: ELISA-like binding assay, immobilized BSA control; parameters: species or system bovine; details: BSA immobilized instead of EWS-FLI1
How it was run: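 BSA immobilized in wells in place of recombinant EWS-FLI1. Biotinylated test compound, diluted from DMSO stock in assay buffer, was incubated 1 h. Wells washed five times. Detection used HRP-streptavidin (1:5000, 1 h, room temperature) and colorimetric substrate, with absorbance at 405 nm.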

[11] = molecular target: T1, EWS-FLI1; assay: ELISA-like binding assay of biotin conjugate to immobilized recombinant EWS-FLI1
How it was run: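 EWS-FLI1 expressed in BL21 (1 mM IPTG, 2 h, 27 °C) and recovered from inclusion bodies. Denatured in guanidinium, Ni-chelate purified, refolded on-column by gradient out of urea, then imidazole-eluted. Wells coated overnight with 20 nM protein and blocked with 4% BSA/PBS (1 h, rt). Biotinylated test compound from DMSO stock added for 1 h. Detection used HRP-streptavidin (1:5000, 1 h, rt) and colorimetric substrate read at 405 nm.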

Chain of BSA (P02769 25-607): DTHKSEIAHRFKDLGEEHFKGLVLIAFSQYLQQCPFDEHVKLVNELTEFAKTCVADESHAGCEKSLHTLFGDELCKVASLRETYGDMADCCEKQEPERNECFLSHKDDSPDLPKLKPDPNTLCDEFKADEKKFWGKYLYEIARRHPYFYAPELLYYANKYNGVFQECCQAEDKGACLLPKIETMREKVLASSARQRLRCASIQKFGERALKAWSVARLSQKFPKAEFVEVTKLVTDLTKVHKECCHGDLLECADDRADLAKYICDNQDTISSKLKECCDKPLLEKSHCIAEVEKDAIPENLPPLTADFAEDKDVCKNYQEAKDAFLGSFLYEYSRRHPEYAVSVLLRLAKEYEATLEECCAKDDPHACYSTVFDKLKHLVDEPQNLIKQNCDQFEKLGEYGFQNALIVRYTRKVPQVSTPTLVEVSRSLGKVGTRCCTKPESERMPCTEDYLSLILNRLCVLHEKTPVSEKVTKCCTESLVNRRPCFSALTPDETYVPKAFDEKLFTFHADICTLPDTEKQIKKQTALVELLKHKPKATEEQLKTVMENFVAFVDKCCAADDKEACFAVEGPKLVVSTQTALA

Molecule: 4,7-Dichloro-3-(2-(4-ethoxyphenyl)-2-oxoethyl)-3-hydroxyindolin-2-one [9n]
Growth inhibition / antiproliferative activity in words [1]: complete loss of activity

Inhibition of EWS-FLI1 transcriptional activity in words [2]: lower than 2
Molecule: 4,7-Dichloro-3-hydroxyl-3-(2-oxo-2-p-tolylethyl)-1,3-dihydroindol-2-one [9m]
Fold loss of growth activity / potency compared to 2 ([1]; ES cells, relative to 2): 3 fold | GI50 ([1]; ES cells): ≤ 2700 nM

Inhibition of EWS-FLI1 transcriptional activity in words [2]: modest inhibitory effects
Molecule: 4,7-Dichloro-3-methoxy-3-(2-(4-methoxyphenyl)-2-oxoethyl)indolin-2-one [14a]
GI50 ([1]; ES cells): ≤ 2700 nM | Fold loss of growth inhibitory activity in TC32 cells compared to 2 [3]: 2 fold

Molecule: COc1ccc(C(=O)CC2(O)C(=O)Nc3c(Cl)ccc(Cl)c32)cc1 (single isomer, unassigned) [S-(−) enantiomer of 2]
Fold more potent in vitro than racemic 2 ([4]; in vitro): 4 fold | GI50 ([4]; read-out: GI50 of single enantiomer, in vitro, TC32 cells): 280 nM

Molecule: COc1ccc(C(=O)CC2(O)C(=O)Nc3c(OC)ccc(OC)c32)cc1 (stereo not shown) [6e, 3-Hydroxy-4,7-dimethoxy-3-(2-(4-methoxyphenyl)-2-oxoethyl)indolin-2-one]
GI50 in TC32 cells [3]: 1000 nM

Inhibition of EWS-FLI1 transcriptional activity in words [2]: did not inhibit
Molecule: COc1ccccc1C(=O)CC1(O)C(=O)Nc2c(Cl)ccc(Cl)c21 (stereo not shown) [9a, 4,7-Dichloro-3-hydroxy-3-(2-(2-methoxyphenyl)-2-oxoethyl)indolin-2-one]
Growth inhibition / antiproliferative activity in words [1]: reduced inhibition of cell growth; also recorded: no antiproliferative activity

Molecule: COc1cccc(C(=O)CC2(O)C(=O)Nc3c(Cl)ccc(Cl)c32)c1 (stereo not shown) [9b, 4,7-Dichloro-3-hydroxy-3-(2-(3-methoxyphenyl)-2-oxoethyl)indolin-2-one]
Growth inhibition / antiproliferative activity in words [1]: reduced inhibition of cell growth

Inhibition of EWS-FLI1 transcriptional activity in words [2]: lower than 2
Molecule: COc1ccc(C(=O)CC2(O)C(=O)Nc3c(Cl)ccc(Cl)c32)c(OC)c1 (stereo not shown) [9c, 4,7-Dichloro-3-(2-(2,4-dimethoxyphenyl)-2-oxoethyl)-3-hydroxyindolin-2-one]

Molecule: COc1cc(OC)cc(C(=O)CC2(O)C(=O)Nc3c(Cl)ccc(Cl)c32)c1 (stereo not shown) [9d, 4,7-Dichloro-3-(2-(3,5-dimethoxyphenyl)-2-oxoethyl)-3-hydroxyindolin-2-one]
Fold loss of growth inhibitory activity in TC32 cells compared to 2 [3]: ~10 fold

Molecule: COc1cccc(C(=O)CC2(O)C(=O)Nc3c(Cl)ccc(Cl)c32)c1OC (stereo not shown) [9e, 4,7-Dichloro-3-(2-(2,3-dimethoxyphenyl)-2-oxoethyl)-3-hydroxyindolin-2-one]
Growth inhibition / antiproliferative activity in words [1]: reduced inhibition of cell growth

Molecule: COc1ccc(C(=O)CC2(O)C(=O)Nc3c(Cl)ccc(Cl)c32)c(OC)c1OC (stereo not shown) [9f, 4,7-Dichloro-3-hydroxy-3-(2-oxo-2-(2,3,4-trimethoxyphenyl)ethyl)indolin-2-one]
Fold loss of growth activity / potency compared to 2 ([1]; ES cells, relative to 2): 3 fold

Molecule: O=C(CC1(O)C(=O)Nc2c(Cl)ccc(Cl)c21)c1ccc(C(F)(F)F)cc1 (stereo not shown) [9j, 4,7-Dichloro-3-hydroxy-3-(2-oxo-2-(4-(trifluoromethyl)phenyl)ethyl)indolin-2-one]
Fold loss of growth inhibitory activity in TC32 cells compared to 2 [3]: 3 fold | Inhibition of PANC1 cell growth in words [5]: inhibited PANC1 cells growth

Molecule: CC(C)Oc1ccc(C(=O)CC2(O)C(=O)Nc3c(Cl)ccc(Cl)c32)cc1 (stereo not shown) [9p, 4,7-Dichloro-3-hydroxy-3-(2-(4-isopropoxyphenyl)-2-oxoethyl)indolin-2-one]
Growth inhibition / antiproliferative activity in words [1]: complete loss of activity

Molecule: O=C(CC1(O)C(=O)Nc2c(Cl)ccc(Cl)c21)c1ccc(Oc2ccccc2)cc1 (stereo not shown) [9q, 4,7-Dichloro-3-hydroxy-3-(2-oxo-2-(4-phenoxyphenyl)ethyl)indolin-2-one]
Growth inhibition / antiproliferative activity in words [1]: complete loss of activity

Molecule: Nc1ccc(C(=O)CC2(O)C(=O)Nc3c(Cl)ccc(Cl)c32)cc1 (stereo not shown) [9s, 3-[2-(4-Aminophenyl-2-oxoethyl)]-4,7-dichloro-3-hydroxyl 1,3-dihydroindol-2-one]
Growth inhibition / antiproliferative activity in words [1]: complete loss of activity

Molecule: CN(C)c1ccc(C(=O)CC2(O)C(=O)Nc3c(Cl)ccc(Cl)c32)cc1 (stereo not shown) [9u, 4,7-Dichloro-3-(2-(4-(dimethylamino)phenyl)-2-oxoethyl)-3-hydroxyindolin-2-one]
Fold increase in potency compared to 2 ([1]; ES cells, relative to 2): over 3 fold | GI50 in TC32 cells [3]: 260 nM

Molecule: COc1ccc(C(=O)CC2(O)C(=O)N(c3ccccc3)c3c(Cl)ccc(Cl)c32)cc1 (stereo not shown) [14b, 4,7-Dichloro-3-hydroxy-3-(2-(4-methoxyphenyl)-2-oxoethyl)-1-phenylindolin-2-one]
Growth inhibition / antiproliferative activity in words [1]: complete loss of activity

Molecule: COc1ccc(C(=O)C[C@]2(O)C(=O)Nc3c(Cl)ccc(Cl)c32)cc1 [R-(+)]
In vitro activity of enantiomer in words ([4]; in vitro): almost inactive

Molecule: O=C(CC1(O)C(=O)Nc2c(Cl)ccc(Cl)c21)c1ccc(Cl)cc1 (stereo not shown) [compound 1, 4,7-dichloro-3-(2-(4-chlorophenyl)-2-oxoethyl)-3-hydroxyindolin-2-one]
GI50 in TC32 cells ([4]; TC32 cells): 20000 nM

Molecule: COc1ccc(C(=O)CC2(O)C(=O)Nc3c(Cl)ccc(Cl)c32)cc1 (stereo not shown) [compound 2, YK-4-279]
GI50 in TC32 cells ([4]; TC32 cells): 900 nM | GI50 [6]: 500 to 2000 nM | Cytotoxicity / effect on COS7 cell proliferation in words [7]: negligible effect | pKd [8]: 5.02 | Growth of ES orthotopic xenografts in words [9]: reduces the growth

Molecule: COc1ccc(C(=O)/C=C2\C(=O)Nc3c(Cl)ccc(Cl)c32)cc1 [compound 10, (Z)-4,7-Dichloro-3-(2-(4-methoxyphenyl)-2-oxoethylidene)indolin-2-one]
GI50 in TC32 cells [3]: 1000 nM

Inhibition of EWS-FLI1 transcriptional activity in words [2]: did not display any inhibition
Molecule: COc1ccc(C(=O)CC2(OC)C(=O)Nc3c(Cl)ccc(Cl)c32)cc1 (stereo not shown) [compound 11, 4,7-Dichloro-3-methoxy-3-(2-(4-methoxyphenyl)-2-oxoethyl)indolin-2-one]
Growth inhibition / antiproliferative activity in words [1]: complete loss of inhibitory activity; also recorded: no antiproliferative activity

Inhibition of EWS-FLI1 transcriptional activity in words [2]: modest inhibitory effects
Molecule: COc1ccc(C(=O)CC2(OC)C(=O)N(C)c3c(Cl)ccc(Cl)c32)cc1 (stereo not shown) [compound 15, 4,7-Dichloro-3-methoxy-3-(2-(4-methoxyphenyl)-2-oxoethyl)-1-methylindolin-2-one]
Growth inhibition / antiproliferative activity in words [1]: inactive; also recorded: no antiproliferative activity

Molecule: COc1ccc(C(=O)CC2(O)C(=O)Nc3c(Cl)ccc(Cl)c32)cn1 (stereo not shown) [compound 18, 4,7-Dichloro-3-hydroxy-3-(2-(6-methoxypyridin-3-yl)-2-oxoethyl)indolin-2-one]
Growth inhibition / antiproliferative activity in words [1]: complete loss of growth inhibition

Binding to immobilized BSA in words [10]: No binding was detected | Concentration at which binding saturation was reached [11]: 20 µM
Molecule: CN(C(=O)CCCCCNC(=O)CCCC[C@H]1SCC2NC(=O)NC21)c1ccc(C(=O)CC2(O)C(=O)Nc3c(Cl)ccc(Cl)c32)cc1 (stereo partly drawn) [compound 24, N-(4-(2-(4,7-Dichloro-3-hydroxy-2-oxoindolin-3-yl)acetyl)phenyl)-N-methyl-6-(5-((4R)-2-oxohexahydro-1H-thieno[3,4-d]imidazol-4-yl)pentanamido)hexanamide]
